Test results: article PMC8901509 (Clinical Drug Investigation, 2021)
Like-named read-outs stand apart in the source and are kept apart here.

What was measured:
[1] = cited from earlier work
[2] = Study 1: safety and tolerability; format: in vivo, human
Summary of the method: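 Healthy males given a single oral 25 mg tablet followed 4 h later by a 15-min IV [14C]-microtracer infusion. Medical surveillance for 24 h post-dose. AEs recorded continuously from screening to end-of-trial visit (Days 12–15). Assessment by physical examination, safety laboratory parameters, 12-lead ECG and vital signs (pulse rate, blood pressure).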

[3] = Study 2: metabolite radioprofiling in plasma, urine and feces; format: in vivo, human
Summary of the method: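 Single oral 25 mg [14C]-labelled solution to healthy males. Plasma (to 168 h), urine and daily feces profiled by HPLC radiochromatography with fractionation and solid scintillation counting. Identification by LC/MS with accurate mass, positive and negative ion CID MS/MS; tentative unless matched to an authentic standard. Peaks < 20 cpm height below quantitation limit.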

[4] = format: in vivo, human; settings: gMean dose-normalized maximum plasma concentration
Summary of the method: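 Healthy males, overnight fast (≥ 10 h); single oral 25 mg film-coated tablet with water, fasted ≥ 4.5 h; at 4 h, 15-min IV infusion of 30 µg (3 µg [14C]-labelled, 0.011 MBq, plus 27 µg unlabelled). Plasma sampled −2 to 168 h (unlabelled) or 3–168 h (labelled), stored ~−20 °C. Unlabelled drug by validated LC/MS, labelled by AMS. Dose-normalized gMean ratio via mixed-effects ANOVA, two-sided 90% CI.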

[5] = tested on: glycine transporter-1 (GlyT1); settings: human; dose-dependent; cited from earlier work
[6] = Study 2: safety and tolerability; format: in vivo, human
Summary of the method: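 Healthy males, sitting, given a single oral 25 mg dose of [14C]-labelled plus unlabelled drug as a solution after an overnight fast. Safety from physical examination (AEs), safety laboratory parameters, 12-lead ECG and vital signs (pulse rate, blood pressure). Investigators graded severity and drug relatedness.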

[7] = format: in vivo; settings: human, plasma, po, 25 mg, t½, oral 25 mg solution, gMean (gCV%)
Summary of the method: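 Healthy males, overnight fast (≥ 10 h), sitting; single oral 25 mg dose of [14C]-labelled/unlabelled mixture as 12.5 mL solution (2 mg/mL) with 240 mL water, planned 3.7 MBq; no food ≥ 4 h. Venous blood 5–8 mL per time point; plasma frozen ~−20 °C within 60 min. Cmax, AUC0–tz, AUC0–∞, tmax, t1/2 for parent, three metabolites and total radioactivity.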

[8] = anticipated therapeutic dose range of 5–25 mg; cited from earlier work
[9] = multiple oral doses of itraconazole; cited from earlier work
[10] = cited from earlier work; remark: listed apart in the source
[11] = tested on: glycine transporter-1 (GlyT1); settings: rat; dose-dependent; cited from earlier work

% of Dose Administrated; % of the radioactive dose ([3]; Average, feces radioprofiling): < 1%
Plasma (%AUC0-168h), % [14C]; % of total plasma radioactivity ([3]; Average, plasma radioprofiling): 41.0%
% of total radioactivity in feces ([3]; feces radioprofiling): < 1%
Cmax,norm lower after oral administration versus IV dose [4]: approximately 80%
half-life [7]: ~50 h
Structure (SMILES): C[C@@H](Oc1ccc(S(C)(=O)=O)cc1C(=O)N1C[C@@H]2C[C@]2(c2cc(C(F)(F)F)on2)C1)C(F)(F)F [BI 425809]
adjusted gMean ratio for AUC0–tz, tablet fasted vs. oral solution fasted ([1]; 25 mg tablet vs 25 mg solution): 80.5%
adjusted gMean ratio for Cmax, tablet fasted vs. oral solution fasted ([1]; 25 mg tablet vs 25 mg solution): 50.0%
adjusted gMean ratio AUC0–tz, high-fat/high-calorie meal versus 10-h fasted ([1]; 25 mg tablet): 125.9%
adjusted gMean ratio Cmax, high-fat/high-calorie meal versus 10-h fasted ([1]; 25 mg tablet): 142.1%
participants reporting at least one treatment-emergent AE ([2]; of six participants): 50.0%
intensity of treatment-emergent AEs ([2]; study 1): mild intensity
serious AEs, AEs leading to discontinuation, AEs of special interest ([2]; study 1): no serious AEs reported
tolerability ([2]; study 1, oral 25 mg): generally well tolerated
levels of glycine in cerebral spinal fluid (CSF) [5]: increased
Total with on-treatment adverse events, % ([6]; 6 subjects): 83.3%
AEs considered severe or drug related by the investigators ([6]; study 2): none
SAEs, AEs leading to discontinuation, AEs of special interest ([6]; study 2): No SAEs
tolerability ([6]; study 2, single 25 mg dose): generally well tolerated
tolerability [8]: generally well tolerated
gMean ratio of Cmax with co-administration of itraconazole [9]: 116.1%
Biopharmaceutics Classification System class [10]: Class II
permeability [10]: high
levels of glycine in cerebral spinal fluid (CSF) [11]: increased
